Shown are actives, neighbours in structure and some others; about 4.4% of the full set was active somewhere.
SENP1 inh: human SENP1 catalytic domain inhibitors, primary screen, biochemical, FRET, uHTS; AID 624204, 2012; 360,000 compounds, 0.21% hits; inhibition, % at 10 µM; recombinant SENP1 catalytic domain, CyPet-SUMO1-YPet FRET cleavage;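 active means inhibition at least 30% at 10 µM, raw YFP signal under a set limit, fluorescence ratio 0.5 to 1.5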;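 further: 0% = enzyme with DMSO and 100% = no enzyme wells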
Target sequence (Q9P0U3 419-644 limits assumed): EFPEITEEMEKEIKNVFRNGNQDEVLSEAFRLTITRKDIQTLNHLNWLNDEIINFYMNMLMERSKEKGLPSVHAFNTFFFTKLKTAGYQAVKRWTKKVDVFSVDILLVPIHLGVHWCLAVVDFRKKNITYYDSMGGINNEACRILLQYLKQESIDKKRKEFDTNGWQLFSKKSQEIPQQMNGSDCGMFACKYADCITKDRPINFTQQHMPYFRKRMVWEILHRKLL
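Test system: hSENP1 catalytic domain, recombinant; Amount: 20 pM final SENP1 enzyme; Medium: Tris pH 8 buffer plus EDTA, NaCl, BME, BSA, NP40, catalase; Schedule: 50 min enzyme reaction, room temperature, light-protected; Technique: FRET fluorescence in CFP and YFP emission channels; Controls: no-enzyme wells low, DMSO-plus-enzyme wells high control.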
GRIN3A LBD mod: binders of NR3A ligand-binding domain, primary screen, biophysical, differential scanning fluorimetry, uHTS; NR3A LBD differential scanning fluorimetry, Tm shift; 0% = protein alone, 100% = glycine-bound protein; 340,000 compounds, 2.5% hits; Tm shift relative to glycine control, % at 25 µM; Glutamate receptor ionotropic, NMDA 3A (GRIN3A) ligand-binding domain;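 active means melting temperature shift of at least 10% of the positive control shift, at one fixed dose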
EBI2 block: EBI2 receptor antagonists, beta-arrestin recruitment, primary screen, cell-based, luminescence, 7a,25-OHC stimulation, uHTS. G-protein coupled receptor 183 (Homo sapiens), P32249. 7a,25-OHC stimulated. inhibition, % at 5 µM. 360,000 compounds, 0.81% hits. AID 651636, 2012; in the data active means inhibition above about 38%;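 further: enzyme fragment complementation signal reports receptor beta-arrestin coupling in cells; 0% = agonist plus DMSO wells and 100% = wells without agonist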
Target sequence (P32249 whole entry, looked up, the tested form may be a part): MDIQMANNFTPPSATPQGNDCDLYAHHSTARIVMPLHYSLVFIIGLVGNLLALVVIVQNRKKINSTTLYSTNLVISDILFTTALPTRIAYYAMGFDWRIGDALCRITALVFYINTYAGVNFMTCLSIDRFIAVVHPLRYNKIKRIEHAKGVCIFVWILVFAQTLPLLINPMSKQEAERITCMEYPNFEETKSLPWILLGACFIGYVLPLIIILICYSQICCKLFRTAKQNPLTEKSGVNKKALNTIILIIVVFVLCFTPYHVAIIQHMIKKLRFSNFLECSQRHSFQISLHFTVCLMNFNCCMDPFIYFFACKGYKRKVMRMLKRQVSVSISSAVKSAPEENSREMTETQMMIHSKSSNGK
MPTP inh: mitochondrial permeability transition pore inhibitors, primary screen, biochemical, isolated mouse mitochondria, absorbance; inhibition, % at 10 µM; Ca2+ swelling absorbance, 30 min; AID 602449, 2012; 360,000 compounds, 1.4% hits;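 active means inhibition of 50% or more, scaled per plate between neutral and stimulator controls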;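 further: 0% = DMSO wells given calcium and 100% = 1 mM EGTA wells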
* hit, by the source's call.

Cc1ccc(CNC(=O)c2ccc(Cl)cc2[N+](=O)[O-])cc1 was read as SENP1 inh 3, GRIN3A LBD mod 4, EBI2 block -3 and MPTP inh 2.
For CCCCNC(=O)c1onc(CSc2ccc(OC)cc2)c1C(=O)O the results were SENP1 inh 0, GRIN3A LBD mod 12*, EBI2 block 11 and MPTP inh 0.
O=C(Nc1ccc2c(c1)Cc1ccccc1-2)c1cccnc1 was read as SENP1 inh 0, GRIN3A LBD mod 21*, EBI2 block 0 and MPTP inh 0.
`O=C(CSc1nnc(SCc2cccc3ccccc23)s1)N/N=C/c1c[nH]c2ccccc12` gave SENP1 inh -2, GRIN3A LBD mod 22*, EBI2 block 12 and MPTP inh 3.
Screening COc1ccccc1NC(=O)CS(=O)(=O)c1cn(CC(=O)N2CCOCC2)c2ccccc12 returned SENP1 inh 2, GRIN3A LBD mod -1, EBI2 block -5 and MPTP inh 2.
Cc1cc(C(=O)NCc2ccc(F)cc2)c2ccccc2n1 was read as SENP1 inh 0, GRIN3A LBD mod 1, EBI2 block -1 and MPTP inh 0.
Cc1ccc(NC(=O)N2N=C(c3ccc(F)cc3)CC2c2ccc(F)cc2)cc1 (stereo unspecified) was read as SENP1 inh 1, GRIN3A LBD mod 19*, EBI2 block 1 and MPTP inh 21.
CCOC(=O)c1c(NC(=S)Nc2ccccc2)sc2c1CC(C)(C)SC2 was read as SENP1 inh -109, GRIN3A LBD mod 13*, EBI2 block 19 and MPTP inh 29.
`CNS(=O)(=O)c1cc(Br)ccc1S(=O)c1ccccc1C(=O)O` (stereo unspecified) gave SENP1 inh 3, GRIN3A LBD mod 1, EBI2 block -18 and MPTP inh 2.
COc1ccc2oc(C(=O)Nc3nc4ccc(S(C)(=O)=O)cc4s3)c(C)c2c1 was read as SENP1 inh -8, GRIN3A LBD mod 19*, EBI2 block -13 and MPTP inh 0.
For COc1ccc([C@H]2CC(=O)C=C(c3ccc(F)cc3OCc3ccccc3)C2)cc1OC the results were SENP1 inh 2, GRIN3A LBD mod 12*, EBI2 block 8 and MPTP inh 1.
For CCN(CC)c1ccc(/C=C2\C(=O)N(c3nnc(C)c(=O)[nH]3)N=C2C)cc1 the results were SENP1 inh 1, GRIN3A LBD mod 2, EBI2 block 63* and MPTP inh 11.
For COc1cccc(Oc2cn[nH]c2-c2ccc(O)cc2O)c1 the results were SENP1 inh 1, GRIN3A LBD mod 28*, EBI2 block -4 and MPTP inh 2.
For O=C(CN1C(=O)NC(Cc2ccccc2)C1=O)Nc1ccc(F)c(F)c1F (stereo unspecified) the results were SENP1 inh 3, GRIN3A LBD mod 2, EBI2 block -4 and MPTP inh 0.
`CCN(CC)C(=O)C1CCCN(C(=O)c2oc3ccc(C)cc3c2C)C1` (stereo unspecified) gave SENP1 inh 3, GRIN3A LBD mod 2, EBI2 block -8 and MPTP inh 0.
Screening O=C(NC(Cc1c[nH]c2ccccc12)C(=O)N/N=C/c1cccc2ccccc12)c1cccs1 (stereo unspecified) returned SENP1 inh -1, GRIN3A LBD mod 19*, EBI2 block 21 and MPTP inh 1.
`CC1CCCC(NS(=O)(=O)c2cccc3nsnc23)C1C` (stereo unspecified) gave SENP1 inh 3, GRIN3A LBD mod 4, EBI2 block 9 and MPTP inh 1.
CCN(CC)c1nc(Nc2ccccc2)nc(Oc2ccc(C(=O)OC)cc2)n1 was read as SENP1 inh 2, GRIN3A LBD mod 14*, EBI2 block 23 and MPTP inh 0.
`COc1ccc(CN2C(=O)c3ccccc3C(/C=N/OCc3ccc(Cl)cc3)C2=O)cc1` (stereo unspecified) gave SENP1 inh -40, GRIN3A LBD mod 11*, EBI2 block -13 and MPTP inh 0.
Nc1ccc(C(=O)N/N=C\C=C\c2ccc([N+](=O)[O-])cc2)cc1 was read as SENP1 inh 0, GRIN3A LBD mod 15*, EBI2 block -26 and MPTP inh 0.
C=CC(=O)N1C/C(=C/c2ccc(Cl)cc2)C(=O)/C(=C\c2ccc(Cl)cc2)C1 was read as SENP1 inh -4, GRIN3A LBD mod -3, EBI2 block 75* and MPTP inh -3.
`O=C(N/N=C/c1cc2c(cc1Br)OCO2)c1c[nH]c2ccccc12` gave SENP1 inh 3, GRIN3A LBD mod 15*, EBI2 block 3 and MPTP inh 4.
O=C(NCc1ccccc1)C(c1ccc(-c2ccccc2)cc1)n1c(=O)c(-c2ccco2)nc2ccccc21 (stereo unspecified) was read as SENP1 inh -36, EBI2 block -3 and MPTP inh 0.
Screening CCc1ccc(OCC(=O)NNC(=O)CSc2nnc(-c3ccc(C)cc3)n2C)cc1 returned SENP1 inh 0, GRIN3A LBD mod -4, EBI2 block 41 and MPTP inh 0.
O=C1CC2C(=O)NCCN2C(=NC(=O)c2ccc(Cl)cc2)N1 (stereo unspecified) was read as SENP1 inh -1, GRIN3A LBD mod -1, EBI2 block 0 and MPTP inh 2.
Cc1c(C(=O)Nc2nccs2)sc2nc(-c3cccs3)cc(C(F)(F)F)c12 was read as SENP1 inh -49, GRIN3A LBD mod 28*, EBI2 block -13 and MPTP inh 14.
`CC1CCC(NC(=O)Cn2c(=O)oc3ccccc32)CC1` (stereo unspecified) gave SENP1 inh -2, GRIN3A LBD mod -3, EBI2 block -5 and MPTP inh -1.
CC(C)(C)N1C(=O)c2ccc(C(=O)Nc3ccc(-c4nc5ccccc5[nH]4)cc3)cc2C1=O was read as SENP1 inh 10, GRIN3A LBD mod 35*, EBI2 block -8 and MPTP inh 8.
CC(=O)Nc1ccc(Nc2nc3ccccc3nc2NS(=O)(=O)c2ccc(Cl)c([N+](=O)[O-])c2)cc1 was read as SENP1 inh -24, GRIN3A LBD mod 24*, EBI2 block -1 and MPTP inh 10.
`C=CCOc1ccc(C2NC(=O)c3ccccc3O2)cc1` (stereo unspecified) gave SENP1 inh 1, GRIN3A LBD mod -5, EBI2 block -4 and MPTP inh 0.
Screening O=C(NCc1ccccc1)[C@@H]1C[C@H]1[C@@H](NP(=O)(c1ccccc1)c1ccccc1)c1ccccc1 returned SENP1 inh 1, GRIN3A LBD mod -1, EBI2 block 25 and MPTP inh 1.
`O=c1nc(Nc2ccc(Br)cc2)sc2ccc([N+](=O)[O-])cc12` gave SENP1 inh -2, GRIN3A LBD mod 13*, EBI2 block 17 and MPTP inh 2.
CC1CCN(c2ccc(NC(=O)c3ccc(Br)o3)cc2)CC1 was read as SENP1 inh 2, GRIN3A LBD mod 30*, EBI2 block -11 and MPTP inh -2.
Screening CCCCC(CC)Cn1c(N)c(C#N)c2nc3ccccc3nc21 (stereo unspecified) returned SENP1 inh -22, GRIN3A LBD mod 11*, EBI2 block 13 and MPTP inh 42.

Compound activity from PubChem.
